# ChEMBL document CHEMBL3352073, “Synthesis of cyclic 1,9-acetal derivatives of forskolin and their bioactivity evaluation” (Eur J Med Chem, 2014)
# Experiments:
# WRL68 = assay: Anticancer activity against human WRL68 cells after 24 hrs by MTT assay; type: functional, cell-based; settings: WRL68, 24 h
# How it was run: (§1)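 Cells were seeded at 1 × 10^6 to 1 × 10^5 cells/well in FBS-rich medium with antibiotics, and compounds were added after 24 h. MTT (5 mg/ml stock in PBS pH 7.4) was then added, with 4 h in the dark in an incubator. Dye was removed (except for suspension K562), formazan was dissolved in DMSO with 10 min shaking, and A570 was read. Percent cytotoxicity was calculated relative to untreated control absorbance.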
# [1] = Anticancer activity against human MDA-MB cells after 24 hrs by MTT assay; type: functional, cell-based
# HEK293 = assay: Cytotoxic activity against HEK293 cells after 24 hrs by MTT assay; type: cell-based; settings: Homo sapiens, HEK293, 24 h; how it was run: as §1
# [2] = Anticancer activity against human SH-SY5Y cells after 24 hrs by MTT assay; type: functional, cell-based
# K562 = assay: Anticancer activity against human K562 cells after 24 hrs by MTT assay; type: functional, cell-based; settings: K562, 24 h; how it was run: as §1
# A498 = assay: Anticancer activity against human A498 cells after 24 hrs by MTT assay; type: functional, cell-based; settings: A498, 24 h; how it was run: as §1
# [3] = Induction of hemolysis in human erythrocytes assessed as mean erythrocyte fragility by measuring level of hemolysis at 50% PBS at 100 ug/mL by spectrophotomtery based erythrocyte osmotic fragility assay; type: cell-based
# How it was run: (§2)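 Heparinised human blood was incubated with compound at 37 °C for 60 min, then transferred to hypotonic PBS (0.1–0.85 %). After 30 min equilibration and centrifugation, supernatant A540 was read. Percent lysis is relative to a 100% haemolysis standard, and fragility curves give MEF50 as the haemolysis level at 50% PBS. DMSO 0.5% served as vehicle control.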
# NRK = assay: Cytotoxicty against rat NRK cells after 24 hrs by MTT assay; type: cell-based; how it was run: as §1
# [4] = Inhibition of rat intestinal alpha-glucosidase using p-nitrophenyl-alpha-D-glucopyranoside substrate by spectrophotometry
# How it was run: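 Crude enzyme was the centrifuged supernatant of sonicated rat intestinal acetone powder in normal saline (100:1 w/v). Samples from 5 mg/mL DMSO stocks were preincubated with enzyme for 5 min in 100 mM phosphate buffer pH 6.8. Then 5 mM p-nitrophenyl-α-D-glucopyranoside solution was added, and p-nitrophenol was read at 405 nm after 5 min. Substrate-free blanks and a DMSO control were included, in triplicate. IC50 was obtained by regression on mean inhibition.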
# HeLa = assay: Anticancer activity against human HeLa cells after 24 hrs by MTT assay; type: functional, cell-based; how it was run: as §1
# MCF7 = assay: Anticancer activity against human MCF7 cells after 24 hrs by MTT assay; type: functional, cell-based; settings: MCF7, 24 h; how it was run: as §1
# [5] = Induction of hemolysis in human erythrocytes assessed as mean erythrocyte fragility by measuring level of hemolysis at 50% PBS at 50 ug/mL by spectrophotomtery based erythrocyte osmotic fragility assay; type: cell-based; how it was run: as §2
Structure (SMILES),IC50 (K562),IC50 [4],IC50 (HeLa),IC50 (MCF7),IC50 (WRL68),IC50 [1],IC50 (HEK293),IC50 [2],IC50 (A498),Activity [3],IC50 (NRK),Activity [5]
CC(=O)O[C@H]1C(=O)[C@@]2(C)[C@H]([C@H](OC(=O)c3ccccc3)[C@]3(O)C[C@H](OC(=O)[C@H](O)[C@@H](NC(=O)c4ccccc4)c4ccccc4)C(C)=C1C3(C)C)[C@]1(OC(C)=O)CO[C@@H]1C[C@@H]2O [PACLITAXEL],0.018 µg/mL,,,,0.004 µg/mL,0.026 µg/mL,0.008 µg/mL,7.3 µg/mL,7.53 µg/mL,,,
COc1cc(/C=C/C(=O)CC(=O)/C=C/c2ccc(O)c(OC)c2)ccc1O [CURCUMIN],,,,,,,,,,0.53,,
C=C[C@@]1(C)CC(=O)[C@@]23O[C@@H](/C=C/c4ccccc4)O[C@H]4CCC(C)(C)[C@H]([C@H](O)[C@H](OC(C)=O)[C@@]2(C)O1)[C@]43C,> 100 µg/mL,0.74 µg/mL,> 100 µg/mL,> 100 µg/mL,> 100 µg/mL,> 100 µg/mL,38.5 µg/mL,> 100 µg/mL,> 100 µg/mL,,> 100 µg/mL,
C=C[C@@]1(C)CC(=O)[C@@]23O[C@@H](c4ccccc4)O[C@H]4CCC(C)(C)[C@H]([C@H](OC(C)=O)[C@H](O)[C@@]2(C)O1)[C@]43C,1.26 µg/mL,4.14 µg/mL,9.22 µg/mL,1.15 µg/mL,16.6 µg/mL,1.28 µg/mL,14.3 µg/mL,16.6 µg/mL,16.7 µg/mL,0.57,20.1 µg/mL,0.53
C=C[C@@]1(C)CC(=O)[C@@]23O[C@@H](C)O[C@H]4CCC(C)(C)[C@H]([C@H](O)[C@H](O)[C@@]2(C)O1)[C@]43C,25.4 µg/mL,4.23 µg/mL,0.95 µg/mL,45.7 µg/mL,29.7 µg/mL,24.5 µg/mL,24.8 µg/mL,34.7 µg/mL,40.6 µg/mL,0.69,48 µg/mL,0.85
C=C[C@@]1(C)CC(=O)[C@@]23O[C@@H](C)O[C@H]4CCC(C)(C)[C@H]([C@H](OC(C)=O)[C@H](O)[C@@]2(C)O1)[C@]43C,> 100 µg/mL,6.4 µg/mL,17.4 µg/mL,39.2 µg/mL,> 100 µg/mL,> 100 µg/mL,> 100 µg/mL,> 100 µg/mL,41.6 µg/mL,,> 100 µg/mL,
C[C@H]1O[C@H](O[C@H]2[C@H](O)[C@@H](O)[C@@H](O[C@H]3[C@H](O)[C@@H](O)C(O)O[C@@H]3CO)O[C@@H]2CO)[C@H](O)[C@@H](O)[C@@H]1N[C@H]1C=C(CO)[C@@H](O)[C@H](O)[C@H]1O (stereo partly specified) [ACARBOSE],,0.45 µg/mL,,,,,,,,,,
COc1cc([C@@H]2c3cc4c(cc3[C@H](O)[C@H]3COC(=O)[C@H]23)OCO4)cc(OC)c1OC [PODOFILOX],0.013 µg/mL,,3.14 µg/mL,,,0.017 µg/mL,0.12 µg/mL,1.05 µg/mL,0.034 µg/mL,0.69,,

# More lines, main results first:
IC50 (K562),IC50 [4],IC50 (HeLa),IC50 (MCF7),Structure (SMILES),IC50 (WRL68),IC50 [1],IC50 (HEK293),IC50 [2],IC50 (A498),Activity [3],IC50 (NRK),Activity [5]
> 100 µg/mL,> 100 µg/mL,42 µg/mL,> 100 µg/mL,C=C[C@@]1(C)CC(=O)[C@@]23O[C@@H](c4cccs4)O[C@H]4CCC(C)(C)[C@H]([C@H](O)[C@H](OC(C)=O)[C@@]2(C)O1)[C@]43C,> 100 µg/mL,> 100 µg/mL,40.1 µg/mL,> 100 µg/mL,> 100 µg/mL,,> 100 µg/mL,
> 100 µg/mL,5.87 µg/mL,> 100 µg/mL,> 100 µg/mL,C=C[C@@]1(C)CC(=O)[C@@]23O[C@@H](C)O[C@H]4CCC(C)(C)[C@H]([C@H](O)[C@H](OC(C)=O)[C@@]2(C)O1)[C@]43C,> 100 µg/mL,> 100 µg/mL,> 100 µg/mL,> 100 µg/mL,> 100 µg/mL,,> 100 µg/mL,
> 100 µg/mL,2.81 µg/mL,> 100 µg/mL,> 100 µg/mL,C=C[C@@]1(C)CC(=O)[C@@]23O[C@@H](c4ccccc4)O[C@H]4CCC(C)(C)[C@H]([C@H](O)[C@H](OC(C)=O)[C@@]2(C)O1)[C@]43C,> 100 µg/mL,> 100 µg/mL,> 100 µg/mL,> 100 µg/mL,> 100 µg/mL,,> 100 µg/mL,
> 100 µg/mL,> 100 µg/mL,46.2 µg/mL,> 100 µg/mL,C=C[C@@]1(C)CC(=O)[C@@]23O[C@@H](c4ccc(Br)cc4)O[C@H]4CCC(C)(C)[C@H]([C@H](O)[C@H](OC(C)=O)[C@@]2(C)O1)[C@]43C,> 100 µg/mL,> 100 µg/mL,> 100 µg/mL,> 100 µg/mL,> 100 µg/mL,,> 100 µg/mL,
1.26 µg/mL,> 100 µg/mL,3.89 µg/mL,> 100 µg/mL,C=C[C@@]1(C)CC(=O)[C@@]23O[C@@H](c4ccccc4)O[C@H]4CCC(C)(C)[C@H]([C@H](O)[C@H](O)[C@@]2(C)O1)[C@]43C,9.79 µg/mL,20.8 µg/mL,1.17 µg/mL,21.6 µg/mL,20.4 µg/mL,0.69,23.7 µg/mL,0.67
> 100 µg/mL,0.76 µg/mL,> 100 µg/mL,> 100 µg/mL,C=C[C@@]1(C)CC(=O)[C@@]23O[C@@H](c4ccc([N+](=O)[O-])cc4)O[C@H]4CCC(C)(C)[C@H]([C@H](O)[C@H](OC(C)=O)[C@@]2(C)O1)[C@]43C,> 100 µg/mL,> 100 µg/mL,> 100 µg/mL,> 100 µg/mL,> 100 µg/mL,,> 100 µg/mL,
> 100 µg/mL,4.96 µg/mL,> 100 µg/mL,> 100 µg/mL,C=C[C@@]1(C)CC(=O)[C@@]23O[C@@H](c4ccco4)O[C@H]4CCC(C)(C)[C@H]([C@H](O)[C@H](OC(C)=O)[C@@]2(C)O1)[C@]43C,> 100 µg/mL,> 100 µg/mL,> 100 µg/mL,> 100 µg/mL,> 100 µg/mL,,> 100 µg/mL,
